The source of these data is ChEMBL document CHEMBL4043106, “Selective opioid growth factor receptor antagonists based on a stilbene isostere” (Bioorg Med Chem, 2017).

Active and inactive are the calls of the source. The calls are words filed in the database; no cut-off is given here.

The species named for data set [1] is Chlorocebus aethiops. Kind of data set: Antagonist activity at OGFR in African green monkey COS7 cells harboring OGF assessed as increase in cell growth at 1 uM after 72 hrs by hemacytometric method. The procedure, abridged:
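COS-7 cells grown in DMEM with 10% fetal calf serum and antibiotics at 37°C, 5% CO2. Seeded at 20,000 cells/well and counted 24 h later as time 0. Treated with 1 μM compound or sterile water vehicle; growth counted at 72 h.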

For data set [2], the target named is T1, Mu-type opioid receptor (Homo sapiens, UniProt P35372). The experiment in a line: Agonist activity at human mu opioid receptor assessed as beta-arrestin recruitment up to 5 uM after 180 mins by chemiluminescence assay. The procedure, abridged:
(§1)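 Commercial β-arrestin kit using cells transfected with human MOR, DOR or KOR. Cells plated and held 48 h at 37°C in 5% CO2. Compound added for 180 min at 37°C, starting at 5 μM with 1:3 serial dilutions. Reference agonists were DADLE (DOR), Met5-enkephalin (MOR) and dynorphin A (KOR). Detection reagent then added for 1 h at room temperature in the dark; chemiluminescence read.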
(Activated receptors often draw arrestin, which recruitment assays turn into a signal.)

Data set [3] deals with T1, Mu-type opioid receptor. Kind of data set: Antagonist activity at mu opioid receptor (unknown origin) up to 10 uM by GTPgammaS functional assay. The procedure, abridged:
(§2)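 GTPγS functional assay at KOR, DOR and MOR, run in both agonist and antagonist modes, with test concentrations up to 10 μM.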

Data set [4] concerns the target T2, Kappa-type opioid receptor (Homo sapiens, UniProt P41145). The experiment in a line: Agonist activity at human kappa opioid receptor assessed as beta-arrestin recruitment up to 5 uM after 180 mins by chemiluminescence assay. Conditions: 3 h. The procedure, abridged:
as §1

Data set [5] concerns the target T2, Kappa-type opioid receptor. Kind of data set: Antagonist activity at kappa opioid receptor (unknown origin) up to 10 uM by GTPgammaS functional assay. The procedure, abridged: as §2
The target of data set [6] is T3, Opioid growth factor receptor (Homo sapiens) (UniProt Q9NZT2).
T3 sequence (whole entry): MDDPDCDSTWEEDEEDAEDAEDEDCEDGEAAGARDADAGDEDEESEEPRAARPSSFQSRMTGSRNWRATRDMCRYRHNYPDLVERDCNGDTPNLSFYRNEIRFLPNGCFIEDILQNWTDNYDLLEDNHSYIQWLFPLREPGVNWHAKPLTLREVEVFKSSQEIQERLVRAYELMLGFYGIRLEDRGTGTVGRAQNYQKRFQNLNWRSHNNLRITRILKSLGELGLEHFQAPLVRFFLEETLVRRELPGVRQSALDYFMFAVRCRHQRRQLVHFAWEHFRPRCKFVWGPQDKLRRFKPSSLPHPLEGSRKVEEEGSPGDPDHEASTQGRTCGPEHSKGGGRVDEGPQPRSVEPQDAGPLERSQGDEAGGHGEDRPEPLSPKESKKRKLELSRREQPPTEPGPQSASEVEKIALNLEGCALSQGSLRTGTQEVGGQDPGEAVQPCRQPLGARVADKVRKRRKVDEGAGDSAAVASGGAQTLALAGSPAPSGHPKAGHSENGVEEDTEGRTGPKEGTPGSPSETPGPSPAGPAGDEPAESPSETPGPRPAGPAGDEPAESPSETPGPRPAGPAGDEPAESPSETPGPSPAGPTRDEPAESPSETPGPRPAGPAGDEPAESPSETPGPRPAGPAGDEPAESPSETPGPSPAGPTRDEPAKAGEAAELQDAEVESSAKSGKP
The experiment in a line: Antagonist activity at OGFR in human SKOV3 cells assessed as cell growth inhibition at 5 to 10 uM treated as pulsed dose of 6 hrs every other day measured at 120 hrs post dose by hemacytometric method. The class given is cell-based. The procedure, abridged:
(§3)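 SKOV-3 ovarian cancer cells in RPMI 1640 with 10% fetal calf serum and antibiotics at 37°C, 5% CO2. Seeded at 20,000 cells/well and counted after 24 h for time 0. Compound or sterile water given either continuously (24 h daily) or pulsed for 6 h every 48 h. Cells counted at 96 and 120 h; concentration series used for the dose-response.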

In data set [7] the target is T3, Opioid growth factor receptor (Homo sapiens). Kind of data set: Antagonist activity at OGFR in human SKOV3 cells assessed as cell growth inhibition at 10 uM treated as pulsed dose of 6 hrs every other day by hemacytometric method. The class given is cell-based. The procedure, abridged:
as §3

Data set [8] is filed under the species Chlorocebus aethiops. The experiment in a line: Antagonist activity at OGFR in African green monkey COS7 cells harboring OGF assessed as increase in cell growth at 1 uM after 72 hrs by BrdU incorporation assay. The procedure, abridged:
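COS-7 cells on coverslips exposed to compound (1 μM) for 24 h. BrdU added in fresh DMEM for 3 h, then cells stained with DAPI counterstain. At least 100 cells per treatment scored blind for BrdU incorporation; growth evaluated at 72 h.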
(Incorporation of labelled thymidine or its analogues reports DNA synthesis.)

The target in data set [9] is Delta-type opioid receptor (Homo sapiens) (UniProt P41143). The experiment in a line: Agonist activity at human delta opioid receptor assessed as beta-arrestin recruitment up to 5 uM after 180 mins by chemiluminescence assay. The procedure, abridged:
as §1

The target is the same in data set [10]. The experiment in a line: Antagonist activity at delta opioid receptor (unknown origin) up to 10 uM by GTPgammaS functional assay. The procedure, abridged: as §2
In data set [11] the target is T1, Mu-type opioid receptor. Kind of data set: Agonist activity at mu opioid receptor (unknown origin) up to 10 uM by GTPgammaS functional assay. The procedure, abridged:
as §2

In data set [12] the target is Delta-type opioid receptor (Homo sapiens) (UniProt P41143). Kind of data set: Agonist activity at delta opioid receptor (unknown origin) up to 10 uM by GTPgammaS functional assay. The procedure, abridged: as §2
Chain of Delta-type opioid receptor (Homo sapiens) (P41143 whole entry): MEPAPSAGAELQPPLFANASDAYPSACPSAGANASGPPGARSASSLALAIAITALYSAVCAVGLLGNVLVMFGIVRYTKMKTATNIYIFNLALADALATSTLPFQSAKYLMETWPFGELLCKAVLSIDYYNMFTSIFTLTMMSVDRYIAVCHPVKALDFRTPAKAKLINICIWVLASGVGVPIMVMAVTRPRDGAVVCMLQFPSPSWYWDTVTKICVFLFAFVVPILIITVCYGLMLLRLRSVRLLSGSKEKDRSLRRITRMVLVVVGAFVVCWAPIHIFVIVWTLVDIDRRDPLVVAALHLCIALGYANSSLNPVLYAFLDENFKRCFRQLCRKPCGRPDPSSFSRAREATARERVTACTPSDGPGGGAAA
Data set [13] deals with T3, Opioid growth factor receptor (Homo sapiens). The experiment in a line: Antagonist activity at OGFR in human SKOV3 cells assessed as increase in cell growth at 10 uM after 24 hrs by hemacytometric method. The class given is cell-based. The procedure, abridged:
as §3

Data set [14] concerns the target T2, Kappa-type opioid receptor. The experiment in a line: Agonist activity at kappa opioid receptor (unknown origin) up to 10 uM by GTPgammaS functional assay. The procedure, abridged: as §2
Data set [15] deals with T3, Opioid growth factor receptor (Homo sapiens). Kind of data set: Antagonist activity at OGFR in human SKOV3 cells assessed as increase in cell growth at 0.1 to 10 uM treated continuously for 24 hrs measured at 120 hrs post dose by hemacytometric method. The class given is cell-based. The procedure, abridged: as §3
The target is the same in data set [16]. The experiment in a line: Antagonist activity at OGFR in human SKOV3 cells assessed as cell growth inhibition at 10 uM treated as pulsed dose of 6 hrs every other day measured at 120 hrs post dose by hemacytometric method. The class given is cell-based. The procedure, abridged:
as §3

T1 sequence (P35372 whole entry): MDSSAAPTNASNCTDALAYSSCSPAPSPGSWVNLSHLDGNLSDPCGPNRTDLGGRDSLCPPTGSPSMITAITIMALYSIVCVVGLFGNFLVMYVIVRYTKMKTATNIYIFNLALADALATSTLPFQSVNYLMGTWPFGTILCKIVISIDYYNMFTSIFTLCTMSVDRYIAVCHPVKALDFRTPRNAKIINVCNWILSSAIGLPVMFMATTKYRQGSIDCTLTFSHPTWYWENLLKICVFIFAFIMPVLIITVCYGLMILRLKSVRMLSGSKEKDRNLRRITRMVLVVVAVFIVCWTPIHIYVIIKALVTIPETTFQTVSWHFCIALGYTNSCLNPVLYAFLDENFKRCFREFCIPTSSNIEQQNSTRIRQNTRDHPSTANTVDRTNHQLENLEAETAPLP
T2 sequence (P41145 whole entry): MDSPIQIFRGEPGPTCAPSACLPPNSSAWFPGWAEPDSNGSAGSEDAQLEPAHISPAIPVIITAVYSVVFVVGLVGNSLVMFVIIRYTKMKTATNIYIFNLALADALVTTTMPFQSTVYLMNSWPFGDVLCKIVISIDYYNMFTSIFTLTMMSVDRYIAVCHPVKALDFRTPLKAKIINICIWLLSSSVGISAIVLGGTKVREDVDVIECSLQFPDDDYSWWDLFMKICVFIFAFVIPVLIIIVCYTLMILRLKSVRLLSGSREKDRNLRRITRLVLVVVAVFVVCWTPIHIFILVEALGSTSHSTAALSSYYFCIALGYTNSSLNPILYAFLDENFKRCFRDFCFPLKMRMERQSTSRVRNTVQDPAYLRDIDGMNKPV

On to `COc1cc(/C=C/c2ccc(O)c(O)c2CC=C(C)C)c(C/C=C(\C)CCC=C(C)C)c(OC)c1`, for which the “Cell growth increase (active/not active)” value in data set [1] is “Active”.

With `COc1cc(OC)c(C/C=C(\C)CCC=C(C)C)c(C(=O)Nc2cc(O)c(O)c(CC=C(C)C)c2)c1`, the result in data set [2], in data set [9], in [11] and in data set [12] was inactive. In addition, the “inhibition (INH)” value in data set [3] was “Not Active”. Also, the Activity entry in data set [4] and in data set [14] was “Not Active” each time. The inhibition entry in [5] and in [10] was “inactive” each time. Besides, the “growth inhibition (GI)” value in [6] and in data set [7] was “Active” each time. Further, the inhibition result in [8], in data set [13] and in data set [15] was “Active” in each case.

For `COc1cc(NC(=O)c2ccc(O)c(O)c2CC=C(C)C)c(C/C=C(\C)CCC=C(C)C)c(OC)c1`, the result in data set [2], in data set [9], in [11] and in data set [12] was inactive. In addition, the “inhibition (INH)” value in [3] was “Not Active”. The Activity result in [4] and in data set [14] was “Not Active” throughout. The inhibition entry in data set [5] and in data set [10] was “inactive” throughout. In addition, the “Cell growth increase (active/not active)” value in data set [1] was “Active”. Further, the “growth inhibition (GI)” value in data set [7] is “Active”. For the same compound, the inhibition result in data set [13] is “Active”.

On to `COc1cc(/C=C/c2cc(O)c(O)c(CC=C(C)C)c2)c(C/C=C(\C)CCC=C(C)C)c(OC)c1`, for which the “Cell growth increase (active/not active)” value in data set [1] is “inactive”.

With `O=C1CC[C@@]2(O)[C@H]3Cc4ccc(O)c5c4[C@@]2(CCN3CC2CC2)[C@H]1O5`, the “Cell growth increase (active/not active)” value in data set [1] was “Active”. For the same compound, the “growth inhibition (GI)” value in data set [7] is “Active”.

In the case of `COc1cc(OC)c(C/C=C(\C)CCC=C(C)C)c(C(=O)Nc2ccc(O)c(O)c2CC=C(C)C)c1`, the result in data set [2], in [9], in [11] and in data set [12] was inactive. Further, the “inhibition (INH)” value in data set [3] is recorded as “Not Active”. Moreover, the Activity entry in [4] and in data set [14] was “Not Active” throughout. Moreover, the inhibition result in data set [5], in data set [8] and in [10] was “inactive” throughout. The “growth inhibition (GI)” value in [7] and in data set [16] was “Active” throughout. Moreover, the inhibition result in data set [13] is “Active”.

For `COc1cc(NC(=O)c2cc(O)c(O)c(CC=C(C)C)c2)c(C/C=C(\C)CCC=C(C)C)c(OC)c1`, the result in data set [2], in [9], in data set [11] and in data set [12] was inactive. The “inhibition (INH)” value in data set [3] was “Not Active”. In addition, the Activity entry in data set [4] and in data set [14] was “Not Active” throughout. Also, the inhibition result in data set [5] and in data set [10] was “inactive” each time. Further, in data set [1], the “Cell growth increase (active/not active)” value was “Active”.
